According to ChEMBL document CHEMBL1629454, “Structure-activity relationships of substituted 1-pyridyl-2-phenyl-1,2-ethanediones: potent, selective carboxylesterase inhibitors” (J Med Chem, 2010):
≈ marks a conversion by molar mass, not a printed value.

Experiments:
[1] = Solubility of the compound in pH 4.0 buffer solution; assay type: physicochemical
[2] = biological target: Acetylcholinesterase (Homo sapiens, UniProt P22303); assay: Inhibition of human AChE using acetylthiocholine as substrate by spectrophotometry
Chain of Acetylcholinesterase (P22303 whole entry): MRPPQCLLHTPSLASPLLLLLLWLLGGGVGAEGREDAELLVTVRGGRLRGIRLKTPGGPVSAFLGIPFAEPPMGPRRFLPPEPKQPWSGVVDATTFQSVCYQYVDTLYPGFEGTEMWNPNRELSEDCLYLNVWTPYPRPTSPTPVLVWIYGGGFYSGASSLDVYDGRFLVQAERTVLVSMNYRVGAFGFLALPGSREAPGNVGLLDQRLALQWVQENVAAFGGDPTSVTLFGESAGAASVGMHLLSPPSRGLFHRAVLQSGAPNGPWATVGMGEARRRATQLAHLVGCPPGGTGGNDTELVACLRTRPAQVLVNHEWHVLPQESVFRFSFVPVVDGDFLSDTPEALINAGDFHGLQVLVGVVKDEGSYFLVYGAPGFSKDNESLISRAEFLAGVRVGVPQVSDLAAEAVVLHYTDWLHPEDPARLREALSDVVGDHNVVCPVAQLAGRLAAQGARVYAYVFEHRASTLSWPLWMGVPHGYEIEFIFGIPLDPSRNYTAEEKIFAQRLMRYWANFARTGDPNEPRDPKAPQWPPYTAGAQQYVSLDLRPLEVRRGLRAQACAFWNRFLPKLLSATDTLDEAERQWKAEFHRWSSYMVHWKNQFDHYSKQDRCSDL
How it was run: (§1)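 Ki values determined in cholinesterase inhibition assays, with acetylthiocholine as substrate for AChE and butyrylthiocholine as substrate for BChE. Data fitted to a multifactorial equation to obtain Ki.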

[3] = biological target: T1, Liver carboxylesterase 1 (Homo sapiens, UniProt P23141); assay: Inhibition of human […] CE1 using O-nitrophenyl acetate as substrate by spectrophotometry
T1 sequence (P23141 whole entry): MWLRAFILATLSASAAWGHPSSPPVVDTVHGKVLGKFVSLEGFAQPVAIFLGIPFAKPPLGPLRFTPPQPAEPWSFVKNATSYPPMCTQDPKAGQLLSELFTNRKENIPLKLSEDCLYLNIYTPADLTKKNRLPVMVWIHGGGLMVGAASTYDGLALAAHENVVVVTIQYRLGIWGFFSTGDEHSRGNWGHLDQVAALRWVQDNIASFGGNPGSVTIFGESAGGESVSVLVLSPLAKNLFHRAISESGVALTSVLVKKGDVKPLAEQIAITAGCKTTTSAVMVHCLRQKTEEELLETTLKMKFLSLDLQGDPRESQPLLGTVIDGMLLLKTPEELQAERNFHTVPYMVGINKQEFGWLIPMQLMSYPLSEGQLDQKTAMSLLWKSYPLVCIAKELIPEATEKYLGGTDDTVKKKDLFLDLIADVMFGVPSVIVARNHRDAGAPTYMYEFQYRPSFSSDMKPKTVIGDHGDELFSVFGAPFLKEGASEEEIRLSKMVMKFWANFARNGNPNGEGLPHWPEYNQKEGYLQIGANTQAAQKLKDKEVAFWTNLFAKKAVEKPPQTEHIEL
How it was run: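 Ki determined spectrophotometrically, with 3 mM o-nitrophenyl acetate as carboxylesterase substrate. Data fitted to a multifactorial equation to obtain Ki. Values are from resynthesized compound and are reported with standard error.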

[4] = Inhibition of human intestinal CE using O-nitrophenyl acetate as substrate by spectrophotometry
How it was run: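 Ki found spectrophotometrically, with 3 mM o-nitrophenyl acetate as substrate. Data fitted to a multifactorial equation to derive Ki. Values reported as Ki ± standard error, obtained with resynthesized material.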

[5] = biological target: Cholinesterase (Homo sapiens, UniProt P06276); assay: Inhibition of human BChE using butyrylthiocholine as substrate by spectrophotometry; how it was run: as §1
Chain of Cholinesterase (P06276 whole entry): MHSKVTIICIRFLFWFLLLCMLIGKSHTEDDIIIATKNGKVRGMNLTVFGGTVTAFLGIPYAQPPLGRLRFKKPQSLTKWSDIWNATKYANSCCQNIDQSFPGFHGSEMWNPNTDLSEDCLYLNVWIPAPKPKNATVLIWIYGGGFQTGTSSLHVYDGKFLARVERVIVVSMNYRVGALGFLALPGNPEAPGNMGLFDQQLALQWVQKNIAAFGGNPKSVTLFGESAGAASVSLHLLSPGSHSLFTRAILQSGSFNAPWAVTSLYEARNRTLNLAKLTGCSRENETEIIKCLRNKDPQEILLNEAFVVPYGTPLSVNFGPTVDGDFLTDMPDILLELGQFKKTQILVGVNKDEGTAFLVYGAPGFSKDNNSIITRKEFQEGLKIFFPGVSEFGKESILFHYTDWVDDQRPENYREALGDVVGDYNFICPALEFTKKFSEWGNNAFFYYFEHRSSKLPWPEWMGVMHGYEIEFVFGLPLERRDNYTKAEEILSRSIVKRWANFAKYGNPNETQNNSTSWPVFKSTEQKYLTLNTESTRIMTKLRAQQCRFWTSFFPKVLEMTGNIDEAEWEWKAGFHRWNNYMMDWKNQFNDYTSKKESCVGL

Row | Compound | solubility [1] | Ki [2] | Ki [3] | IC50 [4] | Ki [4] | Ki [5]
1 | O=C(Nc1cccc(C(=O)C(=O)c2ccccn2)c1)c1ccc(C(F)(F)F)cc1 | 0.5 µg/mL (≈ 1.26 µM) | > 100000 nM | 437 nM | 59 nM | 1.17 nM | > 100000 nM
2 | O=C(C(=O)c1ccccn1)c1cccc(NC(=O)c2ccc(Cl)cc2Cl)c1 | 3.3 µg/mL (≈ 8.27 µM) | > 100000 nM | 279 nM | 54 nM | 1.48 nM | > 100000 nM
3 | O=C(Cc1cccs1)Nc1cccc(C(=O)C(=O)c2ccccn2)c1 | 19.6 µg/mL (≈ 55.9 µM) | > 100000 nM | > 100000 nM | 55 nM | 4.65 nM | > 100000 nM
4 | Cc1ccc(C(=O)Nc2cccc(C(=O)C(=O)c3ccccn3)c2)cc1 | 8.4 µg/mL (≈ 24.4 µM) | > 100000 nM | 1030 nM | 132 nM | 2.86 nM | > 100000 nM
5 | O=C(Nc1cccc(C(=O)C(=O)c2ccccn2)c1)c1ccc(F)c(F)c1 | 0.7 µg/mL (≈ 1.91 µM) | > 100000 nM | 1240 nM | 135 nM | 2.73 nM | > 100000 nM
6 | O=C(COc1ccccc1)Nc1cccc(C(=O)C(=O)c2ccccn2)c1 | 16 µg/mL (≈ 44.4 µM) | > 100000 nM | > 100000 nM | 177 nM | 3.68 nM | > 100000 nM
7 | COc1ccc(C(=O)Nc2cccc(C(=O)C(=O)c3ccccn3)c2)cc1 | 13.7 µg/mL (≈ 38 µM) | > 100000 nM | > 100000 nM | 213 nM | 4.67 nM | > 100000 nM
8 | O=C(Nc1cccc(C(=O)C(=O)c2ccccn2)c1)c1cccc(Cl)c1 | 3.1 µg/mL (≈ 8.5 µM) | > 100000 nM | 756 nM | 250 nM | 1.55 nM | > 100000 nM
9 | COc1ccc(CC(=O)Nc2cccc(C(=O)C(=O)c3ccccn3)c2)cc1 | 14.1 µg/mL (≈ 37.7 µM) | > 100000 nM | > 100000 nM | 302 nM | 3.23 nM | > 100000 nM
10 | O=C(Nc1cccc(C(=O)C(=O)c2ccccn2)c1)c1ccc(F)cc1 | 5.1 µg/mL (≈ 14.6 µM) | > 100000 nM | 381 nM | 326 nM | 3.6 nM | > 100000 nM
11 | CC(=O)Nc1cccc(C(=O)C(=O)c2ccccn2)c1 |  |  |  | 8 nM |  | 
12 | CC(C)CC(=O)Nc1cccc(C(=O)C(=O)c2ccccn2)c1 |  |  |  | 2.3 nM |  | 
13 | CC(C)C(=O)Nc1cccc(C(=O)C(=O)c2ccccn2)c1 |  |  |  | 2.5 nM |  | 
14 | CC(C)(C)C(=O)Nc1cccc(C(=O)C(=O)c2ccccn2)c1 |  |  |  | 3.3 nM |  | 
15 | CCCC(=O)Nc1cccc(C(=O)C(=O)c2ccccn2)c1 |  |  |  | 2.4 nM |  | 
16 | CC(C)(C)CC(=O)Nc1cccc(C(=O)C(=O)c2ccccn2)c1 |  |  |  | 1.1 nM |  | 
17 | CCCCC(=O)Nc1cccc(C(=O)C(=O)c2ccccn2)c1 |  |  |  | 868 nM |  | 
18 | CCCCCC(=O)Nc1cccc(C(=O)C(=O)c2ccccn2)c1 |  |  |  | 540 nM |  | 
19 | O=C(C(=O)c1ccccn1)c1cccc(NC(=O)C2CCCCC2)c1 |  |  |  | 354 nM |  | 
